Article PMC4340684 (Bioorganic & medicinal chemistry, 2015)

Experiments:
recombinant rat HSL [1] = target: T1, recombinant rat HSL (Rattus norvegicus, UniProt P15304); assay: HSL lipase assay; assay type: biochemical; conditions: for times more potent than the corresponding cis isomer: chain lengths of 12–18 carbon atoms
T1 sequence (P15304 1-768 isoform P15304-2): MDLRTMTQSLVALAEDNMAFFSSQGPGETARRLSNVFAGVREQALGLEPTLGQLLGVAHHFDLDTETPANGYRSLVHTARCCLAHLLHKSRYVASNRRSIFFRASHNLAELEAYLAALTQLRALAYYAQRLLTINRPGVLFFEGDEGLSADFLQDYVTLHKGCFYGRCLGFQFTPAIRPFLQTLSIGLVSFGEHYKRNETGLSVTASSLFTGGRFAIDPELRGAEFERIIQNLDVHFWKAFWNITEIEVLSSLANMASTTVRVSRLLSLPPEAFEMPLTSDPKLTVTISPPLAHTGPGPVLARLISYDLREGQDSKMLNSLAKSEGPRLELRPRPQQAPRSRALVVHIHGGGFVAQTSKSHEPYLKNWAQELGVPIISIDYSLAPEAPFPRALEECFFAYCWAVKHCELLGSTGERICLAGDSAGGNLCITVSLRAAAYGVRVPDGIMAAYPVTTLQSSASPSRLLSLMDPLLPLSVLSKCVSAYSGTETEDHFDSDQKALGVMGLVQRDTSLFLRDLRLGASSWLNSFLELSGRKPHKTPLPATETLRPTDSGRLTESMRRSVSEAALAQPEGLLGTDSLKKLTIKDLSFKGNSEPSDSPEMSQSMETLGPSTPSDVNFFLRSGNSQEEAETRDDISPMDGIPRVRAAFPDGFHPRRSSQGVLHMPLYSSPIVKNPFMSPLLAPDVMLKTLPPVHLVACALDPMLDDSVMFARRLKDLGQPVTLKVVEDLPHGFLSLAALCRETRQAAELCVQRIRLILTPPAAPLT

recombinant rat HSL [2] = target: T1, recombinant rat HSL; assay: Determination of rate constants for binding and inactivation of HSL; assay type: biochemical; conditions: fit to Eqn 2; no preincubation, 37 °C
Outline: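 Baculovirus/Sf9-expressed rat HSL, Ni-NTA purified. Inhibitor in PC/PI (3:1) liposomes with 500 μM triolein plus 3H-triolein; pH 7.4 buffer, 0.2% BSA. Enzyme added directly at 37 °C; samples every 3–5 min for 30 min, 3H-oleate extracted, scintillation counted. Activity–time data at several inhibitor concentrations fit to Eqn 1 (kobs, k−2); normalized activity fit to Eqn 2 (KI, k2).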

Structure (SMILES) | times more potent than the corresponding cis isomer (recombinant rat HSL [1]) | further results
CCCCCCCCCCCCCCCC[C@H]1CC[P@@](=O)(OC)OC(C)=C1C(=O)OC [11b] | 2–6 times | –
CCCCCCCCCCCCCCCCO[P@]1(=O)CC[C@@H]2COC(=O)C2=C(C)O1 (racemic) [Cyclipostin P Phosphonate 6a, (±)-(3R(S),5aR(S))-3-(hexadecyloxy)-1-methyl-4,5,5a,6-tetrahydrofuro[3,4-e][1,2]oxaphosphepin-8(3H)-one 3-oxide] | – | fold less potent than the other bicyclic phosphonate analogs (recombinant rat HSL [1]; vs about 400 nM): about 10 fold
CCCCCCCCCCCCCCCCCC[C@H]1CC[P@@](=O)(OC)OC(C)=C1C(=O)OC [12b] | 2–6 times | –
CCCCCCCCCCCCCCCCO[P@]1(=O)OC[C@@H]2COC(=O)C2=C(C)O1 [Cyclipostin P 4a] | – | k2 (forward rate constant for inactivation) (recombinant rat HSL [2]): 0.2 min⁻¹
CCCCCCCCCCCC[C@H]1CC[P@@](=O)(OC)OC(C)=C1C(=O)OC [10b] | 2–6 times | –
CCCCCCCCCCCCCCCCO[P@]1(=O)OC[C@H]2COC(=O)C2=C(C)O1 [Cyclipostin P 4b] | – | fold weaker IC50 of the less potent diastereomer vs the more potent diastereomer (recombinant rat HSL [1]): 16 fold
